Assay results from ChEMBL document CHEMBL4680218, “Design and synthesis of tripeptidyl furylketones as selective inhibitors against the β5 subunit of human 20S proteasome” (Eur J Med Chem, 2020).

What was measured:
[1] = target: T1, Proteasome Macropain subunit MB1 (Homo sapiens) (UniProt P28074); assay: Inhibition of chymotrypsin-like activity of human 20S proteasome beta5 subunit at 50 uM using Suc-LLVY-Glo as substrate incubated for 2 hrs followed by substrate addition and measured for 10 mins by bioluminescent assay relative to control; conditions: time 130.0 min
T1 sequence (whole entry): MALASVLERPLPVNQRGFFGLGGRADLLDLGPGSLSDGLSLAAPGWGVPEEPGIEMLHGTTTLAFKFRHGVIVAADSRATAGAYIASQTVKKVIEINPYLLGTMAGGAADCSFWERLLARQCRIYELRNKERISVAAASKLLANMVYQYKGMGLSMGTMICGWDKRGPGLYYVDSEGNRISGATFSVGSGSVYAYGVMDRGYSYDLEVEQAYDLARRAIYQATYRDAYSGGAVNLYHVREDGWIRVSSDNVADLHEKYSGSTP
Summary of the method: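 Human constitutive 20S proteasome (1 µg/mL) was incubated with compound for 2 h at 25 °C in 10 mM HEPES pH 7.6 with 1% DMSO final. Suc-LLVY-Glo substrate was then added, and luminescence was read over 10 min. Inhibition rate was calculated against the uninhibited signal.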

[2] = target: T2, Proteasome Macropain subunit MB1 (Homo sapiens, UniProt P28074); assay: Inhibition of chymotrypsin-like activity of human 20S proteasome beta5 subunit using Suc-LLVY-Glo as substrate incubated for 2 hrs followed by substrate addition and measured for 10 mins by bioluminescent assay
T2 sequence (P28074 whole entry): T1 sequence (whole entry)
Summary of the method: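 Human constitutive 20S proteasome (1 μg/mL) was combined with compound serially diluted in 10 mM HEPES pH 7.6, with final DMSO 1% (v/v). After 2 h at 25 °C, Suc-LLVY-Glo (CT-L), Z-LRR-Glo (T-L) or Z-nLPnLD-Glo (C-L) reagent was added. Luminescence was read over 10 min, and IC50 was taken from inhibition rates.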

HCT-116 [3] = assay: Cell cycle arrest in human HCT-116 cells assessed as accumulation at G2/M phase at 1 uM after 24 hrs by propidium iodide staining based flow cytometric analysis (reference value: 21%); assay type: functional
HCT-116 [4] = assay: Cytotoxicity against human HCT-116 cells assessed as reduction in cell viability after 72 hrs by Cell Titer-Glo assay; assay type: functional, cell-based; conditions: HCT-116, 72 h
Summary of the method: (§1)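 Cells were cultured in their respective media with 10% FBS, seeded from log phase at 1000 cells/well, and given compound after 18–24 h. After 72 h, an equal volume of CellTiter-Glo reagent was added and luminescence was read at 37 °C. IC50 came from dose-response curve fits; values are mean ± SD of three independent experiments, each in biological triplicate.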

A549 = assay: Cytotoxicity against human A549 cells assessed as reduction in cell viability after 72 hrs by Cell Titer-Glo assay; assay type: functional, cell-based; conditions: A549, 72 h; summary of the method: as §1
HeLa = assay: Cytotoxicity against human HeLa cells assessed as reduction in cell viability after 72 hrs by Cell Titer-Glo assay; assay type: functional, cell-based; summary of the method: as §1
[5] = Cytotoxicity against human PC3M1E8 cells assessed as reduction in cell viability after 72 hrs by Cell Titer-Glo assay; assay type: functional, cell-based; conditions: PC3M1E8, 72 h; summary of the method: as §1
HCT-116 [6] = assay: Cell cycle arrest in human HCT-116 cells assessed as accumulation at G1 phase at 1 uM after 24 hrs by propidium iodide staining based flow cytometric analysis (reference value: 29%); assay type: functional
BGC-823 = assay: Cytotoxicity against human BGC-823 cells assessed as reduction in cell viability after 72 hrs by Cell Titer-Glo assay; assay type: functional, cell-based; conditions: BGC-823, 72 h; summary of the method: as §1
HEK293 = assay: Cytotoxicity against human HEK293 cells assessed as reduction in cell viability after 72 hrs by Cell Titer-Glo assay; assay type: cell-based; conditions: HEK293, 72 h; summary of the method: as §1
HCT-116 [7] = assay: Cell cycle arrest in human HCT-116 cells assessed as accumulation at S phase at 1 uM after 24 hrs by propidium iodide staining based flow cytometric analysis (reference value: 50%); assay type: functional
HT-29 = assay: Cytotoxicity against human HT-29 cells assessed as reduction in cell viability after 72 hrs by Cell Titer-Glo assay; assay type: functional, cell-based; conditions: HT-29, 72 h; summary of the method: as §1
A-375 = assay: Cytotoxicity against human A-375 cells assessed as reduction in cell viability after 72 hrs by Cell Titer-Glo assay; assay type: functional, cell-based; conditions: A-375, 72 h; summary of the method: as §1
[8] = target: T1, Proteasome Macropain subunit MB1 (Homo sapiens); assay: Reversible inhibition of human 20S proteasome beta5 subunit assessed as residual enzyme activity using Suc-LLVY-Glo as substrate preincubated for 2 hrs followed by compound washout and further incubated for 4 hrs followed by substrate addition and measured after 10 mins by bioluminescent assay relative to control
Summary of the method: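 Human 20S proteasome (8 μg/mL) was pre-incubated with inhibitor for 2 h at 25 °C. Samples were then washed five times in assay buffer on 100 kDa cut-off centrifugal filters (14,000 g, 5 min each) and recovered. After a further 4 h at 25 °C, Suc-LLVY-Glo was added and luminescence was read after 10 min. Unwashed samples held an extra 4 h served as the standard.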

SMILES | inhibition [1] [%] | IC50 [2] [µM] | also measured
Cc1ccc(S(=O)(=O)N[C@@H](CC(=O)NCC(C)(C)C)C(=O)N[C@@H](C)C(=O)N[C@@H](CC(C)C)C(=O)c2ccco2)cc1 | > 50 | 5.63 | –
COC[C@H](NC(=O)[C@H](CC(=O)NCC(C)C)NS(=O)(=O)c1ccc(C)cc1)C(=O)N[C@@H](CC(C)C)C(=O)c1ccco1 | > 50 | 0.68 | Activity (HCT-116 [3]): 43%; IC50 (HCT-116 [4]): 1.67 µM; IC50 (A549): 17.6 µM; IC50 (HeLa): 2.47 µM; IC50 [5]: 3.73 µM; Activity (HCT-116 [6]): 27%; IC50 (BGC-823): 3.96 µM; IC50 (HEK293): > 50 µM; Activity (HCT-116 [7]): 30%; IC50 (HT-29): 4.85 µM; IC50 (A-375): 2.61 µM
COc1ccc(C[C@H](NC(=O)OC(C)(C)C)C(=O)N[C@@H](C)C(=O)N[C@@H](CC(C)C)C(=O)c2ccco2)cc1 | > 50 | 12 | –
COc1ccc(C[C@H](NC(=O)[C@H](Cc2ccccc2)NC(=O)c2ccccc2Br)C(=O)N[C@@H](CC(C)C)C(=O)c2ccco2)cc1 | > 50 | > 50 | –
COc1ccc(C[C@H](NC(=O)OC(C)(C)C)C(=O)N[C@@H](Cc2ccc(Cl)cc2)C(=O)N[C@@H](CC(C)C)C(=O)c2ccco2)cc1 | > 50 | 50 | –
CC(C)C[C@H](NC(=O)[C@H](Cc1ccccc1)NC(=O)c1cnccn1)B(O)O | – | – | Activity [8]: 80%
COc1ccc(C[C@H](NC(=O)[C@H](Cc2ccccc2)NC(=O)c2ccccc2[N+](=O)[O-])C(=O)N[C@@H](CC(C)C)C(=O)c2ccco2)cc1 | > 50 | 7.26 | –
COc1ccc(C[C@H](NC(=O)[C@H](Cc2ccccc2)NC(=O)c2ccccc2OC)C(=O)N[C@@H](CC(C)C)C(=O)c2ccco2)cc1 | > 50 | > 50 | –
Cc1ccc(S(=O)(=O)N[C@@H](CC(=O)NCCC(C)C)C(=O)N[C@@H](C)C(=O)N[C@@H](CC(C)C)C(=O)c2ccco2)cc1 | > 50 | 6.3 | –

Continued, in another order:

inhibition [1] [%] | IC50 [2] [µM] | SMILES | also measured
> 50 | 2.33 | Cc1ccc(S(=O)(=O)N[C@@H](Cc2ccccc2)C(=O)N[C@@H](Cc2ccc(O)cc2)C(=O)N[C@@H](CC(C)C)C(=O)c2ccco2)cc1 | –
> 50 | 4.56 | CC(C)C[C@H](NC(=O)[C@H](Cc1ccc(O)cc1)NC(=O)[C@H](Cc1ccc(O)cc1)NC(=O)c1ccc(CO)cc1)C(=O)c1ccco1 | –
> 50 | 13.9 | CC(=O)N[C@@H](Cc1ccccc1)C(=O)N[C@@H](Cc1ccc(O)cc1)C(=O)N[C@@H](CC(C)C)C(=O)c1ccco1 | –
> 50 | 0.54 | COc1ccc(C[C@H](NS(=O)(=O)c2ccc(C)cc2)C(=O)N[C@@H](Cc2ccc(O)cc2)C(=O)N[C@@H](CC(C)C)C(=O)c2ccco2)cc1 | Activity (HCT-116 [3]): 51%; IC50 (HCT-116 [4]): 3.52 µM; IC50 (A549): 13.1 µM; IC50 (HeLa): 6.35 µM; IC50 [5]: 4.98 µM; Activity (HCT-116 [6]): 24%; IC50 (BGC-823): 8.37 µM; IC50 (HEK293): > 50 µM; Activity (HCT-116 [7]): 25%; IC50 (HT-29): 5.4 µM; IC50 (A-375): 3.87 µM
